This note sets out measurements from ChEMBL document CHEMBL2062487, “Design, synthesis and evaluation of clinafloxacin triazole hybrids as a new type of antibacterial and antifungal agents” (2012).

By MIC is commonly meant the smallest concentration in the dilution series that meets the test's criterion for growth inhibition. Low values mean greater potency, high ones weaker potency.

What all share (assay type): functional
One test deals with Pseudomonas aeruginosa. In words: Antibacterial activity against Pseudomonas aeruginosa by two fold broth dilution method. Put shortly: (§1)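 MIC was determined by twofold broth dilution in microplates, following NCCLS recommendations. Clinafloxacin, chloramphenicol and fluconazole served as positive controls. Values are given in μg/mL.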
(In general: Broth dilution looks for growth in wells or tubes with falling amounts of substance.)

A further test has as its system Escherichia coli. The test is described as follows: Antibacterial activity against Escherichia coli JM109 by two fold broth dilution method. The method, boiled down:
as §1

Test [1] has as its system Staphylococcus aureus. In words: Antibacterial activity against methicillin-resistant Staphylococcus aureus N 315 by two fold broth dilution method. Particulars: N315. Put shortly: (§2)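 Twofold broth dilution in 96-well microtest plates following NCCLS guidance. Endpoint is the MIC (µg/mL), the lowest concentration that inhibits growth. Clinafloxacin, chloramphenicol and fluconazole served as positive controls.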

A further test concerns Micrococcus luteus. In words: Antibacterial activity against Micrococcus luteus ATCC 4698 by two fold broth dilution method. Particulars: NCTC 2665. Put shortly: as §1
Test [2] can be described thus: Antibacterial activity against Bacillus proteus by two fold broth dilution method. Put shortly: as §1
In the next test the test system is Bacillus subtilis. The test is described as follows: Antibacterial activity against Bacillus subtilis ATCC 6633 by two fold broth dilution method. The method, boiled down: as §1
The test system of test [3] is Staphylococcus aureus. The test is described as follows: Antibacterial activity against Staphylococcus aureus ATCC […] by two fold broth dilution method. The method, boiled down:
as §1

A further test deals with Shigella dysenteriae. The test is described as follows: Antibacterial activity against Shigella dysenteriae by two fold broth dilution method. Put shortly:
as §2

The next test has as its system Candida. In words: Antifungal activity against Candida mycoderma by two fold broth dilution method. Put shortly:
as §1

Another test concerns Candida albicans. In words: Antifungal activity against Candida albicans ATCC 76615 by two fold broth dilution method. The method, boiled down:
as §1

Each structure is given as a SMILES string. Values after ≈ are worked out from the molar mass of the structure shown.

Consider `Cc1ccc(C(=O)Cn2cncn2)cc1`, for which the MIC against Pseudomonas aeruginosa was 32 µg/mL (≈ 159 µM); in the test with Escherichia coli, 32 µg/mL (≈ 159 µM); against Staphylococcus aureus [1] it was over 512 µg/mL; against Micrococcus luteus it was over 512 µg/mL; in test [2] it was over 512 µg/mL; against Bacillus subtilis it was 256 µg/mL (≈ 1270 µM). In addition, the MIC in the test on Staphylococcus aureus [3], against Shigella dysenteriae, against Candida and against Candida albicans was over 512 µg/mL each time.
On to `O=C(Cn1cncn1)c1ccc(Cl)cc1`, for which the MIC with Pseudomonas aeruginosa was 512 µg/mL (≈ 2310 µM); with Escherichia coli it was over 512 µg/mL; against Staphylococcus aureus [1], 512 µg/mL (≈ 2310 µM); in the test on Micrococcus luteus, over 512 µg/mL; in test [2], 512 µg/mL (≈ 2310 µM); in the test on Bacillus subtilis it was over 512 µg/mL. Besides, the MIC in the test with Staphylococcus aureus [3] was 512 µg/mL (≈ 2310 µM); against Shigella dysenteriae, 512 µg/mL (≈ 2310 µM); against Candida, over 512 µg/mL; against Candida albicans it was 512 µg/mL (≈ 2310 µM).
Take `O=C(Cn1cncn1)c1ccc(F)cc1`: the MIC is 512 µg/mL (≈ 2500 µM) with Pseudomonas aeruginosa; over 512 µg/mL against Escherichia coli; over 512 µg/mL against Staphylococcus aureus [1]; over 512 µg/mL against Micrococcus luteus; over 512 µg/mL in test [2]; over 512 µg/mL against Bacillus subtilis. In addition, the MIC against Staphylococcus aureus [3], against Shigella dysenteriae, against Candida and against Candida albicans was over 512 µg/mL in each case.
Take `O=C(Cn1cncn1)c1ccc(Cl)c(Cl)c1`: the MIC in the test with Pseudomonas aeruginosa is 128 µg/mL (≈ 500 µM); in the test with Escherichia coli it was 32 µg/mL (≈ 125 µM); in the test with Staphylococcus aureus [1], over 512 µg/mL; in the test with Micrococcus luteus, 512 µg/mL (≈ 2000 µM); in [2], 256 µg/mL (≈ 1000 µM); against Bacillus subtilis it was 512 µg/mL (≈ 2000 µM). For the same compound, the MIC against Staphylococcus aureus [3] is 256 µg/mL (≈ 1000 µM); against Shigella dysenteriae it was 512 µg/mL (≈ 2000 µM); against Candida, 512 µg/mL (≈ 2000 µM); against Candida albicans it was over 512 µg/mL.
For the compound `O=C(Cn1cncn1)c1ccc(F)c(F)c1`, the MIC was 256 µg/mL (≈ 1150 µM) in the test on Pseudomonas aeruginosa; 64 µg/mL (≈ 287 µM) in the test on Escherichia coli; over 512 µg/mL against Staphylococcus aureus [1]; 512 µg/mL (≈ 2290 µM) in the test with Micrococcus luteus; over 512 µg/mL in [2]; 512 µg/mL (≈ 2290 µM) in the test with Bacillus subtilis. Moreover, the MIC against Staphylococcus aureus [3] was over 512 µg/mL; against Shigella dysenteriae, 512 µg/mL (≈ 2290 µM); against Candida, 512 µg/mL (≈ 2290 µM); with Candida albicans, over 512 µg/mL.
As to `O=C(Cn1cncn1)c1ccc(Cl)cc1Cl`, the minimum inhibitory concentration (MIC) against Pseudomonas aeruginosa is 256 µg/mL (≈ 1000 µM); in the test with Escherichia coli it was 128 µg/mL (≈ 500 µM); in the test with Staphylococcus aureus [1] it was over 512 µg/mL; with Micrococcus luteus, over 512 µg/mL; in test [2], 512 µg/mL (≈ 2000 µM); against Bacillus subtilis, 512 µg/mL (≈ 2000 µM). Besides, the MIC against Staphylococcus aureus [3] is over 512 µg/mL; in the test on Shigella dysenteriae, 512 µg/mL (≈ 2000 µM); against Candida, over 512 µg/mL; against Candida albicans, 512 µg/mL (≈ 2000 µM).
Consider `O=C(Cn1cncn1)c1ccc(F)cc1F`, for which the MIC with Pseudomonas aeruginosa was 256 µg/mL (≈ 1150 µM); in the test on Escherichia coli, 32 µg/mL (≈ 143 µM); with Staphylococcus aureus [1], over 512 µg/mL; against Micrococcus luteus, 512 µg/mL (≈ 2290 µM); in [2], 512 µg/mL (≈ 2290 µM); against Bacillus subtilis, 512 µg/mL (≈ 2290 µM). Also, the MIC with Staphylococcus aureus [3] was 512 µg/mL (≈ 2290 µM); in the test on Shigella dysenteriae, 512 µg/mL (≈ 2290 µM); in the test with Candida, over 512 µg/mL; with Candida albicans it was 512 µg/mL (≈ 2290 µM).
For the compound `Fc1ccc(C2(Cn3cncn3)CO2)c(F)c1` (racemic), the MIC amounted to 16 µg/mL (≈ 67.5 µM) in the test with Pseudomonas aeruginosa; 32 µg/mL (≈ 135 µM) against Escherichia coli; 128 µg/mL (≈ 540 µM) against Staphylococcus aureus [1]; 32 µg/mL (≈ 135 µM) against Micrococcus luteus; 32 µg/mL (≈ 135 µM) in test [2]; 16 µg/mL (≈ 67.5 µM) in the test on Bacillus subtilis. Besides, the MIC with Staphylococcus aureus [3] stood at 256 µg/mL (≈ 1080 µM); with Shigella dysenteriae, 32 µg/mL (≈ 135 µM); against Candida, 8 µg/mL (≈ 33.7 µM); with Candida albicans, 64 µg/mL (≈ 270 µM).
Consider `Clc1ccc(C2(Cn3cncn3)CO2)cc1` (racemic), for which the MIC with Pseudomonas aeruginosa was 32 µg/mL (≈ 136 µM); in the test with Escherichia coli, 32 µg/mL (≈ 136 µM); with Staphylococcus aureus [1] it was 256 µg/mL (≈ 1090 µM); in the test on Micrococcus luteus, 32 µg/mL (≈ 136 µM); in test [2], 16 µg/mL (≈ 67.9 µM); in the test on Bacillus subtilis, 16 µg/mL (≈ 67.9 µM). Also, the MIC against Staphylococcus aureus [3] came to 64 µg/mL (≈ 272 µM); against Shigella dysenteriae, 32 µg/mL (≈ 136 µM); in the test on Candida it was 32 µg/mL (≈ 136 µM); in the test with Candida albicans, 32 µg/mL (≈ 136 µM).
In the case of `Fc1ccc(C2(Cn3cncn3)CO2)cc1` (racemic), the MIC against Pseudomonas aeruginosa turned out to be 128 µg/mL (≈ 584 µM); with Escherichia coli it was 128 µg/mL (≈ 584 µM); in the test with Staphylococcus aureus [1] it was 128 µg/mL (≈ 584 µM); with Micrococcus luteus, 8 µg/mL (≈ 36.5 µM); in test [2], 128 µg/mL (≈ 584 µM); with Bacillus subtilis it was 8 µg/mL (≈ 36.5 µM). Also, the MIC in the test on Staphylococcus aureus [3] turned out to be 256 µg/mL (≈ 1170 µM); in the test on Shigella dysenteriae it was 64 µg/mL (≈ 292 µM); in the test with Candida it was 8 µg/mL (≈ 36.5 µM); in the test on Candida albicans, 64 µg/mL (≈ 292 µM).
Take `Clc1ccc(C2(Cn3cncn3)CO2)cc1Cl` (racemic): the MIC was found to be 128 µg/mL (≈ 474 µM) in the test with Pseudomonas aeruginosa; 128 µg/mL (≈ 474 µM) against Escherichia coli; 256 µg/mL (≈ 948 µM) against Staphylococcus aureus [1]; 16 µg/mL (≈ 59.2 µM) against Micrococcus luteus; 32 µg/mL (≈ 118 µM) in test [2]; 16 µg/mL (≈ 59.2 µM) in the test with Bacillus subtilis. Moreover, the MIC was 128 µg/mL (≈ 474 µM) with Staphylococcus aureus [3], 64 µg/mL (≈ 237 µM) with Shigella dysenteriae, 16 µg/mL (≈ 59.2 µM) with Candida and 64 µg/mL (≈ 237 µM) with Candida albicans.
As to `Cc1ccc(C(O)(CNC2CCN(c3c(F)cc4c(=O)c(C(=O)O)cn(C5CC5)c4c3Cl)C2)Cn2cncn2)cc1` (racemic), the MIC came out at 0.5 µg/mL (≈ 0.861 µM) in the test on Pseudomonas aeruginosa; 1 µg/mL (≈ 1.72 µM) in the test with Escherichia coli; 0.25 µg/mL (≈ 0.43 µM) in the test with Staphylococcus aureus [1]; 2 µg/mL (≈ 3.44 µM) in the test on Micrococcus luteus; 0.5 µg/mL (≈ 0.861 µM) in test [2]; 0.5 µg/mL (≈ 0.861 µM) in the test with Bacillus subtilis. The MIC amounted to 2 µg/mL (≈ 3.44 µM) in the test on Staphylococcus aureus [3], 0.5 µg/mL (≈ 0.861 µM) against Shigella dysenteriae, 0.5 µg/mL (≈ 0.861 µM) in the test with Candida and 0.5 µg/mL (≈ 0.861 µM) against Candida albicans.
In the case of `O=C(O)c1cn(C2CC2)c2c(Cl)c(N3CCC(NCC(O)(Cn4cncn4)c4ccc(F)cc4)C3)c(F)cc2c1=O` (racemic), the MIC against Pseudomonas aeruginosa is 0.5 µg/mL (≈ 0.855 µM); with Escherichia coli, 1 µg/mL (≈ 1.71 µM); in the test on Staphylococcus aureus [1] it was 2 µg/mL (≈ 3.42 µM); against Micrococcus luteus, 0.5 µg/mL (≈ 0.855 µM); in test [2] it was 0.5 µg/mL (≈ 0.855 µM); in the test with Bacillus subtilis, 1 µg/mL (≈ 1.71 µM). Further, the MIC in the test on Staphylococcus aureus [3] was determined as 2 µg/mL (≈ 3.42 µM); in the test on Shigella dysenteriae, 0.5 µg/mL (≈ 0.855 µM); against Candida it was 0.5 µg/mL (≈ 0.855 µM); against Candida albicans it was 1 µg/mL (≈ 1.71 µM).
As to `O=C(O)c1cn(C2CC2)c2c(Cl)c(N3CCC(NCC(O)(Cn4cncn4)c4ccc(Cl)c(Cl)c4)C3)c(F)cc2c1=O` (racemic), the MIC against Pseudomonas aeruginosa is 0.5 µg/mL (≈ 0.786 µM); in the test on Escherichia coli, 4 µg/mL (≈ 6.29 µM); with Staphylococcus aureus [1], 0.25 µg/mL (≈ 0.393 µM); in the test with Micrococcus luteus, 0.5 µg/mL (≈ 0.786 µM); in [2], 0.25 µg/mL (≈ 0.393 µM); against Bacillus subtilis it was 32 µg/mL (≈ 50.3 µM). The MIC with Staphylococcus aureus [3] amounted to 8 µg/mL (≈ 12.6 µM); with Shigella dysenteriae it was 0.5 µg/mL (≈ 0.786 µM); in the test with Candida, 0.5 µg/mL (≈ 0.786 µM); against Candida albicans, 2 µg/mL (≈ 3.15 µM).
Take `O=C(O)c1cn(C2CC2)c2c(Cl)c(N3CCC(NCC(O)(Cn4cncn4)c4ccc(F)c(F)c4)C3)c(F)cc2c1=O` (racemic): the minimal inhibitory concentration (MIC) against Pseudomonas aeruginosa was found to be 0.5 µg/mL (≈ 0.829 µM); against Escherichia coli it was 1 µg/mL (≈ 1.66 µM); in the test on Staphylococcus aureus [1] it was 0.5 µg/mL (≈ 0.829 µM); in the test with Micrococcus luteus, 0.5 µg/mL (≈ 0.829 µM); in test [2], 0.5 µg/mL (≈ 0.829 µM); against Bacillus subtilis, 0.5 µg/mL (≈ 0.829 µM). Moreover, the MIC against Staphylococcus aureus [3], in the test with Shigella dysenteriae, against Candida and in the test with Candida albicans was 0.5 µg/mL (≈ 0.829 µM) throughout.
Turning to `O=C(O)c1cn(C2CC2)c2c(Cl)c(N3CCC(NCC(O)(Cn4cncn4)c4ccc(Cl)cc4Cl)C3)c(F)cc2c1=O` (racemic), the MIC is 2 µg/mL (≈ 3.15 µM) against Pseudomonas aeruginosa; 4 µg/mL (≈ 6.29 µM) with Escherichia coli; 4 µg/mL (≈ 6.29 µM) in the test on Staphylococcus aureus [1]; 0.5 µg/mL (≈ 0.786 µM) in the test on Micrococcus luteus; 1 µg/mL (≈ 1.57 µM) in [2]; 32 µg/mL (≈ 50.3 µM) with Bacillus subtilis. Besides, the MIC is 4 µg/mL (≈ 6.29 µM) against Staphylococcus aureus [3], 0.5 µg/mL (≈ 0.786 µM) against Shigella dysenteriae, 0.5 µg/mL (≈ 0.786 µM) with Candida and 4 µg/mL (≈ 6.29 µM) against Candida albicans.
